# Source: PubChem
# Sampled rows, rich in hits. Any-hit rate of the full collection: about 3%.
# Exocytosis inh: blocks lytic granule exocytosis; TALL-104 LAMP-1 surface exposure, flow cytometry; cells stimulated with thapsigargin and PMA; actives 0.66% (n = 360,000); inhibition, % at 10 µM;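 active = inhibition above about 55%, limit read from the data; inconclusive = no clear call, values can overlap the other calls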
# Cardio protect: protects H9c2 cardiomyocytes from peroxide injury | H2O2 injury protection, ATPLite, 2 h | protection from H2O2 cell death, % at 20 µM | actives 0.63% (n = 360,000);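 active = compounds giving at least 50% protection of heart cells from peroxide-induced death in the single-dose screen, raw or plate-pattern-corrected value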;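 also: 0% = DMSO wells with peroxide and 100% = DMSO wells without peroxide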
# Myeloid diff MLP: promotes myeloid progenitor differentiation; ER-HoxA9 myeloid progenitors, lysozyme-GFP differentiation, flow cytometry; calls only at 10 µM; actives 1% (n = 360,000); AID 624256;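 active = normalized GFP-positive differentiation at or above the plate's own cutoff, the solvent-only control mean plus 3 SD; inconclusive = no clear call, values can overlap the other calls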;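 also: cells exposed to compound for four days before flow analysis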
# HNF4A DNA FP: change in binding of human HNF4 alpha to DNA | P41235 | HNF4a-FITC DNA binding, fluorescence polarization, 1 h | actives 0.3% (n = 360,000) | activity change, % at 10 µM; in the data active = activity change above about 30%, passing the limit was not always enough
# Pemphigus Ab inh: blocks pemphigus antibody binding to human desmoglein-3; P32926; DSG3-coupled beads, scFv-anti-DSG3-GFP binding, flow cytometry; stronger effect = lower value; binding (percent of control), % at 10 µM; actives 0.48% (n = 310,000);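 active = binding more than 3 SD below its plate's average and above zero; inconclusive = below that plate limit but binding exactly zero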;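 also: hits lower antibody fragment binding to DSG3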
# SENP1 FRET inh: inhibitors of human SENP1 SUMO protease catalytic domain; Q9P0U3; recombinant SENP1 catalytic domain, CyPet-SUMO1-YPet FRET cleavage; inhibition, % at 10 µM; actives 0.21% (n = 360,000);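 active = inhibition at least 30% at 10 µM, raw YFP signal under a set limit, fluorescence ratio 0.5 to 1.5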;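 also: 0% = enzyme with DMSO and 100% = no enzyme wells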
# Target sequence (Q9P0U3 419-644 limits assumed): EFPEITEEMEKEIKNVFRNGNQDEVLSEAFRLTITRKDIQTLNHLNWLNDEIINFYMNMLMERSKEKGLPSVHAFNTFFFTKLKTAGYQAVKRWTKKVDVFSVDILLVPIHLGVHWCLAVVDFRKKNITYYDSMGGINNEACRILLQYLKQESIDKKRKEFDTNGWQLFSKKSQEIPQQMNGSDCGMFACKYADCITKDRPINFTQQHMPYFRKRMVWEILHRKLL
#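 Material: hSENP1 catalytic domain, recombinant; medium: Tris pH 8 with BME, BSA, NP40 and catalase; compound: single concentration of 10 µM compound, 0.5% DMSO final; technique: FRET read of cyan and yellow fluorescence; timing: 50 min enzyme reaction, room temperature, light-protected; reagent: SFCypet-SUMO1-SFYpet substrate at 25 nM; control set: no-enzyme low, enzyme-DMSO high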
# Numbers without * were called inactive; i = inactive; ? = inconclusive; . = not tested or not shown; + = active, no number.
SMILES,Exocytosis inh,Cardio protect,Myeloid diff MLP,HNF4A DNA FP,Pemphigus Ab inh,SENP1 FRET inh
COc1ccccc1Cc1c(-c2ccco2)nc2c(C)cc(Br)cn12,40,-2,.,-7,.,-1
COc1cc(C(=O)NNC(=O)c2ccc(F)cc2)ccc1OCC(=O)N1CCOCC1,2,2,i,-4,103,1
O=C1N=C(N2CCOCC2)S/C1=C/c1cccs1,-2,-3,+,-2,110,0
O=C(N/N=C/c1sc(N2CCOCC2)nc1-c1ccccc1)c1cccc(S(=O)(=O)N2CCCC2)c1,-1,24,?,43*,118,-36
NC(=O)N=Nc1c2[nH]c3ccccc3nc-2c2ccccc12,24,60*,?,-9,95,1
Cc1ccc(CN(C)C(=O)CN2C(=O)NC(c3ccccc3)(c3ccccc3)C2=O)c(C)c1,11,2,i,0,.,3
COCC(C)n1c(C)cc(C(=O)COC(=O)c2nn(C)c(=O)c3ccccc23)c1C (centres undefined),-1,-3,i,0,64*,2
O=C(Nc1cccc(NC(=O)c2ccc(-c3cccc(Br)c3)o2)c1)c1ccco1,10,60*,i,-1,97,1
Cc1cccc(NC(=O)Cn2nnc(-c3cccs3)n2)c1C,2,-15,+,0,98,2
CCCNC(=O)CCn1nc(-c2ccc(Cl)cc2)c2ccccc2c1=O,-2,-2,i,-3,80*,0
CCN(CC(=O)Nc1c(F)cccc1F)C(=O)CNC(=O)C1CCCCC1,-3,5,i,-4,102,4
Cc1cc(/C=C2\SC(=S)N(Cc3ccco3)C2=O)c(C)n1-c1ccccc1,4,-11,+,45*,119,-27
O=C(c1c(F)cccc1F)N1CCCC(c2nc(-c3cccs3)no2)C1 (centres undefined),16,1,i,1,115,6
Cc1nnsc1C(=O)N/N=C/c1ccc2ccccc2c1O,15,14,?,67*,100,56
CCOc1ncccc1C(=O)Nc1cccc(-c2nc3cccnc3s2)c1,3,64*,i,2,105,-1
O=C(O)CN1C(=O)c2ccc(Oc3ccc4c(c3)C(=O)N(CC(=O)O)C4=O)cc2C1=O,-2,6,i,-1,107,3
CCOc1ccc(CCN2C(=O)C(=O)N([C@@H](Cc3ccccc3)CN3CCC[C@H]3CN3C(=O)C(=O)NC[C@@H]3Cc3ccc(O)cc3)C[C@@H]2Cc2ccc(O)cc2)cc1,-5,.,i,1,.,-1
CC(=O)N(C1=C(Cl)C(=O)c2ccccc2C1=O)C1CCCCC1,90*,-19,i,2,109,-13
NNC(=O)c1cccc(COc2ccc(Br)cc2)c1,1,12,+,4,111,1
CC(=O)C1=CCC(c2ccc(Cl)c(Cl)c2)N(S(=O)(=O)c2ccc(C)cc2)C1 (centres undefined),40,-5,i,1,.,0
O=C(N[C@@H](Cc1ccccc1)C(=O)Nc1ccc(F)cc1)C1CCNCC1,-3,2,i,5,83,2
Cc1ccc(C(=O)c2ccc([N+](=O)[O-])cc2)cc1,0,-8,i,-2,84,1
C=CCNc1sc(C(=O)c2ccc(C)cc2)c(N)c1C#N,2,-5,i,5,118,-4
O=C(CCc1nnc2ccc(NCc3ccco3)nn12)N1CCN(c2ccccc2)CC1,2,11,?,-6,109,-10
CC1(C)C(/C=C/C=C/C=C/C=C2\N(CCCCS(=O)(=O)O)c3ccc4ccccc4c3C2(C)C)=[N+](CCCCS(=O)(=O)[O-])c2ccc3ccccc3c21,-23,-1,i,-25,33*,-29
SMILES,Exocytosis inh,Cardio protect,Myeloid diff MLP,HNF4A DNA FP,Pemphigus Ab inh,SENP1 FRET inh
CCN1/C(=C/c2ccc3cc(C)cc(C)c3[n+]2CC)Sc2cc(C)ccc21,77*,-30,?,151*,121,74
COc1ccc(Cl)cc1NC(=O)c1cc(-c2ccccc2O)n[nH]1,22,-11,i,-2,97,2
CCN1CCN(C(=O)CN(c2ccc(F)c(Cl)c2)S(C)(=O)=O)CC1,-7,9,i,1,107,1
COCCOC(=O)c1c(C)oc2ccc(NS(=O)(=O)c3cccs3)cc12,1,-1,.,-2,107,0
Cc1ccc(C2/C(=C(/O)c3ccc4c(c3)CC(C)O4)C(=O)C(=O)N2CCCn2ccnc2)cc1 (centres undefined),-2,-2,i,2,110,-2
COc1cc(C(=O)c2nccc3cc(OC)c(OC)cc23)c([N+](=O)[O-])cc1OC,0,-2,i,-4,106,39*
CC1(C)Cc2c(sc(NC(=O)C(=O)N3CCCCC3)c2C(=O)O)CO1,-1,5,i,6,96,1
C=CCn1c(N2CCN(c3ccc(OC)cc3)CC2)nc2c1c(=O)n(C)c(=O)n2C,-5,-9,i,-5,107,2
CCN1C[C@@H]2[C@@H]3C(=O)N(Cc4ccccc4)C(=O)[C@@H]3[C@](Cc3ccccc3)(C1=O)N2C(=O)c1ccc(C(F)(F)F)cc1,-1,-1,+,2,97,1
O=C(O)c1ccccc1NN=Cc1ccccc1,60*,-5,i,-1,113,0
COc1ccc(CNC(=O)c2noc(C)c2[N+](=O)[O-])cc1,-2,9,i,1,91,-1
O=C(CN1C(=O)c2cccc3cccc1c23)NC1CCCC1,0,4,i,-2,119,-18
CCOc1ccc2[nH]c(=O)c(CN(Cc3ccco3)Cc3nnnn3Cc3ccccc3)cc2c1,-4,13,i,1,101,-42
CN1CCn2cnc(C(=O)N[C@@H](Cc3ccccc3)C(=O)OC(C)(C)C)c2C1=O,5,-7,i,1,.,-1
Nn1c(SCC(=O)Nc2ccc(OC(F)F)cc2)nnc1-c1ccco1,1,-3,i,1,71,1
COc1cc(/C=C2\SC(=S)N(Nc3ncc(C(F)(F)F)cc3Cl)C2=O)ccc1O,4,-1,i,82*,92,-16
O=C(N/N=C\c1ccccn1)c1cccc(C(=O)N/N=C\c2ccccn2)n1,5,54*,i,-3,102,0
Nc1nc2c(ncn2COC(CO)CO)c(=O)[nH]1,-2,16,+,0,102,-1
